Article PMC3005847 (Biochemistry, 2010)
Positions count from the first letter of the chain named.

Assays:
T. foetus IMPDH R322E [1] = molecular target: T1, T. foetus IMPDH R322E (Tritrichomonas foetus, UniProt P50097, R322E); test: Multiple-inhibitor kinetics with tiazofurin and ADP, R322E; assay type: biochemical; conditions: R322E relative to wild-type
T1 sequence (P50097 1-503 R322E): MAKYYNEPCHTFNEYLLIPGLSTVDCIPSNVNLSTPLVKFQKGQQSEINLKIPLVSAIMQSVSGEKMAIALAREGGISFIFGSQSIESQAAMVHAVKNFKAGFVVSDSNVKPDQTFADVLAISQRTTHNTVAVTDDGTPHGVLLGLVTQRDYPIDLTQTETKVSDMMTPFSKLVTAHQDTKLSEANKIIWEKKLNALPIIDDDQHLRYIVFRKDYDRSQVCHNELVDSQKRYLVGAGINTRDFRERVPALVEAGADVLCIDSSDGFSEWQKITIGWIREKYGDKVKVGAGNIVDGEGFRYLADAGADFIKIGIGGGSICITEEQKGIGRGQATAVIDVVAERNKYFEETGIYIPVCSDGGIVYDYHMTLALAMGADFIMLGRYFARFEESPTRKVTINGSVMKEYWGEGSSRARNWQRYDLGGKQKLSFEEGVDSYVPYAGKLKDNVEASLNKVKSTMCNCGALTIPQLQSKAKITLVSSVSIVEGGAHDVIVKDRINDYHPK
In short: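 Mutant enzymes were expressed in IMPDH-lacking E. coli H712 and purified by IMP-affinity chromatography. Tiazofurin and ADP were varied together in assay buffer (50 mM Tris-Cl pH 8.0, 100 mM KCl, 1 mM DTT) at 25 °C. NADH formation was followed at 340 nm. Initial velocities were fitted to a two-inhibitor equation giving Ki, Kj and interaction constant α.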

T. foetus IMPDH R322A = molecular target: T2, T. foetus IMPDH R322A (Tritrichomonas foetus, UniProt P50097, R322A); test: Steady-state kinetics, R322A; assay type: biochemical; conditions: read-out: Km NAD^+, pH 8.0, 25 °C
T2 sequence (P50097 1-503 R322A): T1 sequence (P50097 1-503 R322E) with E322A

[2] = molecular target: T3, T. foetus IMPDH wild-type (Tritrichomonas foetus, UniProt P50097); test: Equilibrium dissociation constant by intrinsic protein fluorescence, wild-type; assay type: binding; conditions: corrected for non-specific quenching, assay buffer, 25 °C
T. foetus IMPDH R322E [3] = molecular target: T1, T. foetus IMPDH R322E; test: Steady-state kinetics, R322E; assay type: biochemical; conditions: read-out: Km NAD^+, pH 8.0, 25 °C
In short: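 Mutant enzyme was expressed in IMPDH-deficient E. coli H712 and IMP-affinity purified. Assay buffer was 50 mM Tris-Cl pH 8.0, 100 mM KCl, 1 mM DTT, at 25 °C. NADH production was monitored at 340 nm (ε = 6.22 mM−1cm−1). Initial velocities were fitted to Michaelis–Menten or to a form with uncompetitive substrate inhibition, giving Km.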

[4] = molecular target: T3, T. foetus IMPDH wild-type; conditions: cited from earlier work
T. foetus IMPDH Q324A = molecular target: T4, T. foetus IMPDH Q324A (Tritrichomonas foetus, UniProt P50097, Q324A); test: Steady-state kinetics, Q324A; assay type: biochemical
T4 sequence (P50097 1-503 Q324A): T1 sequence (P50097 1-503 R322E) with E322R, Q324A

T. foetus IMPDH R322E [5] = molecular target: T1, T. foetus IMPDH R322E; test: Equilibrium dissociation constant by intrinsic protein fluorescence, R322E; assay type: binding; conditions: assay buffer, 25 °C
In short: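 NAD+ titrated into 0.2–0.3 µM R322E enzyme. The enzyme was expressed in IMPDH-deficient E. coli H712 and IMP-affinity purified. Assay buffer was 50 mM Tris-Cl pH 8.0, 100 mM KCl, 1 mM DTT, at 25 °C. Intrinsic protein fluorescence read at ex 295 / em 344 nm, corrected for inner-filter effect. Nonspecific quenching measured by titrating ligand into L-tryptophan. Kd taken from the corrected binding curve.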

T. foetus IMPDH E323A = molecular target: T5, T. foetus IMPDH E323A (Tritrichomonas foetus, UniProt P50097, E323A); test: Steady-state kinetics, E323A; assay type: biochemical; conditions: read-out: Km NAD^+, pH 8.0, 25 °C
T5 sequence (P50097 1-503 E323A): T1 sequence (P50097 1-503 R322E) with E322R, E323A

Row | SMILES | Decrease in affinity of tiazofurin caused by the mutation (factor) (T. foetus IMPDH R322E [1]) | Km (T. foetus IMPDH R322A) [µM] | Kd [2] [µM] | Km (T. foetus IMPDH R322E [3]) [µM] | Km ([4]; read-out: Km NAD^+) [µM] | Kii NAD^+ ([4]; uncompetitive substrate inhibition) [mM] | Km (T. foetus IMPDH Q324A; read-out: Km NAD^+, pH 8.0, 25 °C) [µM] | Kii NAD^+ (T. foetus IMPDH Q324A; uncompetitive substrate inhibition, pH 8.0, 25 °C) [mM] | Kd (T. foetus IMPDH R322E [5]) [µM] | Km (T. foetus IMPDH E323A) [µM]
1 | NC(=O)c1csc([C@@H]2O[C@H](CO)[C@@H](O)[C@H]2O)n1 [TAZ, tiazofurin] | > 3 | – | – | – | – | – | – | – | – | –
2 | NC(=O)c1ccc[n+]([C@@H]2O[C@H](COP(=O)([O-])OP(=O)(O)OC[C@H]3O[C@@H](n4cnc5c(N)ncnc54)[C@H](O)[C@@H]3O)[C@@H](O)[C@H]2O)c1 [NAD^+] | – | 910 ± 90 | 27 ± 6 | 2600 ± 700 | 150 ± 30 | 7 ± 2 | 120 ± 20 | 2.4 ± 0.3 | 37 ± 10 | 300 ± 20
